# Where “and” joins values, the source holds several entries; their conditions need not be identical. Identical values can stand only once. Like-named read-outs stand apart in the source and are kept apart here. Where no end group is shown, it is not given here.
# Key:
# [1] = assay type: in vitro ADME, human; settings: for original content still present / detected in plasma: after 1 month of storage at −80 °C, P100 plasma; for T90 in days (±SEM) in P100 plasma: 50 nM, T90 extrapolated
# How it was run: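 Cell-free plasma from BD P100 tubes spiked with the training peptide mix, 50 nM each (final). Aliquots stored at 4, −35 or −80 °C for up to 1 month. Sampled before storage and at 1, 7 and 30 days. Each 50 µL sample was acidified-acetonitrile precipitated, sonicated, boiled and centrifuged, then run by UPLC–MS/MS. Content normalised to baseline. T90 extrapolated from first-order decay fits.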
# [2] = assay type: in vitro ADME, human; settings: time frame of 7.5 h, at both 4 and 21 °C, all tubes
# How it was run: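 Fresh donor whole blood, in EDTA, EDTA plus protease-inhibitor cocktail (1:100 final), BD P100 or BD P800 tubes, held 30 min at 4, 21 or 37 °C. Then spiked with peptide mix at 10 nM each (final). Sampled at 0, 2.5, 5 and 7.5 h and centrifuged. Plasma acetonitrile/formic acid precipitated and analysed by amide UPLC–ESI(+)–MS/MS MRM. T0-normalised ln areas fitted first-order (λ). T50/T90 reported ±SEM by error propagation, n = 4.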
# [3] = assay type: in vitro ADME, human; settings: whole blood
# How it was run: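 Validation arm: fresh whole blood in EDTA or BD P100 tubes, equilibrated 30 min at 4 °C. Spiked with four peptides not used in training, 10 nM each (final). Aliquots taken at 0–7.5 h and centrifuged 1800g for 10 min. Plasma deproteinised with acidified acetonitrile, then quantified by UPLC–MS/MS MRM. Decay constant taken from the ln-linear slope. T50/T90 derived assuming first-order kinetics, SEM by error propagation.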
# [4] = storage at 4 °C, n = 4, up to 1 month
# [5] = storage at −35 °C, n = 4, thawed once, up to 1 month
# [6] = storage at −80 °C, n = 4, thawed once, up to 1 month
# [7] = external validation, P100 tube, 4 °C
# [8] = head-to-head comparison, EDTA sampling tube at 4 °C
# [9] = head-to-head comparison, P100 sampling tube at 4 °C
Substance,original content still present / detected in plasma [1],"T90 in days (±SEM) in P100 plasma [1, 4]","T90 in days (±SEM) in P100 plasma [1, 5]","T90 in days (±SEM) in P100 plasma [1, 6]","T50 [±SEM] [3, 7]","T90 [±SEM] (time where 90% of the peptide is still present) [3, 7]","decay constant (λ) [±SEM] [3, 7]",other results
SGSLSTFFRLFNRSFTQALGK [Q176],more than 95%,0.48 (±0.02) days,16.4 (±6.98) days,46.4 (±64.18) days,,,,
"SIFTLVA [Q184, SIFTLVA]",~25%,2.24 (±0.20) days,2.56 (±0.21) days,2.6 days and 2.61 (±0.23) days,,,,degradation of the peptide in whole blood [2]: no degradation
SNLVECVFSLFKKCN [Q076],,1.24 (±0.03) days,20.4 (±13.67) days,13.2 (±4.80) days,,,,
ESRLPKIRFDFIFPRKK [Q054],,,,,1.87 [±0.17] h,0.28 [±0.03] h,–0.00619 [±0.00056],
"SDLPFEH [Q164, SDLPFEH]",more than 95%,0.95 (±0.23) days,33.8 (±45.91) days,96.3 (±136.01) days,,,,
ESRVSRIILDFLFQRKK [Q055],,,,,1.49 [±0.12] h,0.23 [±0.02] h,–0.00776 [±0.00064],"T50 [±SEM] [3, 8]: 1.35 [±0.33] h; T90 [±SEM] [3, 8]: 0.21 [±0.05] h; decay constant (λ) [±SEM] [3, 8]: –0.00856 [±0.0021]; T50 [±SEM] [3, 9]: 2.07 [±0.36] ^a h; T90 [±SEM] [3, 9]: 0.31 [±0.05] ^a h; decay constant (λ) [±SEM] [3, 9]: –0.00559 [±0.00098]"
